Results on one compound are retold here after publication PMC4285624 (Biochemical pharmacology, 2014).

The term IC50 denotes the concentration that gives 50% inhibition.

The subject of data set [1] is peripheral blood lymphocytes. Conditions: cited from earlier work.
Data set [2] addresses Full length, heterotrimeric human RPA (fl-RPA) (Homo sapiens, UniProt P27694). In words: EMSA of full length RPA binding to ssDNA. Conditions: read-out: In vitro IC50, RPA-DNA binding, compounds titrated 1–125 μM. It is filed as biochemical. The procedure, abridged: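 Recombinant full-length heterotrimeric human RPA (50 nM, E. coli-expressed) was preincubated 30 min with DMSO-dissolved compound (DMSO ≤5%). Bound and free DNA were separated on 6% native gels and quantified by phosphorimager. IC50 came from nonlinear regression; three independent determinations.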
Background: Mobility shift assays separate free from complexed probe on a gel.

A further data set addresses RPA DBD-A/B (Homo sapiens, UniProt P27694). In words: EMSA of RPA DBD-A/B binding to DNA. It is filed as biochemical. The settings on record: 150 nM DBD-A/B, compounds 25–100 μM. The procedure, abridged:
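The RPA181–432 DBD-A/B fragment was expressed in E. coli BL21(DE3) as a SUMO-His6 fusion (0.5 mM IPTG, 3 h, 37 °C). It was Ni-NTA purified, SUMO-cleaved with ULP1, and polished by size exclusion. Protein was preincubated 30 min with compound, then mixed with 2.5 nM 5′-32P 34-base DNA for 5 min at room temperature. Products were run on 6% native gels at 4 °C and quantified by phosphorimager.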

For data set [3] the following is noted: cited from earlier work.
For another data set, the system named is lung cancer cell line. Conditions: cited from earlier work.

Chain of RPA DBD-A/B (P27694 181-432): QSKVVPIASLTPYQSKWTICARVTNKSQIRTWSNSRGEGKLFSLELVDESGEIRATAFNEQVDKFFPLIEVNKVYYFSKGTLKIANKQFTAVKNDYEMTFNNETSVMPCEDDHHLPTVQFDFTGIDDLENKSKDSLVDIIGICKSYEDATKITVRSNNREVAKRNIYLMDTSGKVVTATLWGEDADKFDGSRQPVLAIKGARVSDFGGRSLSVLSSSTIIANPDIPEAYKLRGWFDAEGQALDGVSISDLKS
Chain of Full length, heterotrimeric human RPA (fl-RPA) (P27694 whole entry): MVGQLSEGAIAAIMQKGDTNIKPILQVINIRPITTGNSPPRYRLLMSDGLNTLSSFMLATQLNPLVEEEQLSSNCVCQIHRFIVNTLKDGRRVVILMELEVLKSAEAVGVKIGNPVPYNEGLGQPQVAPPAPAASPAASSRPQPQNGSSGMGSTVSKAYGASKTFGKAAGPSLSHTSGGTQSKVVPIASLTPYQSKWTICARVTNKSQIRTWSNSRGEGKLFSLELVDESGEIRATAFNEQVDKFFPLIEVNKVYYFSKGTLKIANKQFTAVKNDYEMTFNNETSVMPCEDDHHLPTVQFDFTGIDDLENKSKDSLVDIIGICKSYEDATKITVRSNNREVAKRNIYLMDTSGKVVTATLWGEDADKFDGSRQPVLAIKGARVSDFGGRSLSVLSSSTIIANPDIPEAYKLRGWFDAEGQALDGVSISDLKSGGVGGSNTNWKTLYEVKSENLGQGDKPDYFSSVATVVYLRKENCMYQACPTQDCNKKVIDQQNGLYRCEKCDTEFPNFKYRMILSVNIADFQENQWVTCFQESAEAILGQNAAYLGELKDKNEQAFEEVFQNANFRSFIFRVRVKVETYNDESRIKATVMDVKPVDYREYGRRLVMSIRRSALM
Chain of Full length, heterotrimeric human RPA (fl-RPA) (P15927 whole entry partner): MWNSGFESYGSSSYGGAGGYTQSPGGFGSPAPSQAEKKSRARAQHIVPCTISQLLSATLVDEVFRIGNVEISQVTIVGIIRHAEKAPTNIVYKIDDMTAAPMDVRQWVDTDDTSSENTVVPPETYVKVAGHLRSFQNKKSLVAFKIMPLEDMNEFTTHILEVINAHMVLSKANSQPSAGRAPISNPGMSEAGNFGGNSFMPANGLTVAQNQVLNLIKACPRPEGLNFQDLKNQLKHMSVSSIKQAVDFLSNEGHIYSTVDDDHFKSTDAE
Chain of Full length, heterotrimeric human RPA (fl-RPA) (P35244 whole entry partner): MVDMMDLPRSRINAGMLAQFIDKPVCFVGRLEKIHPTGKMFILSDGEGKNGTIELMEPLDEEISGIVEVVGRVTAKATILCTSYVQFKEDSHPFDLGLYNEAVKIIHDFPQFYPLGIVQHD

In the case of `CCOc1ccc2cc(C3CC(c4ccc(Br)cc4)=NN3C(=O)CCC(=O)O)c(Cl)nc2c1` (stereo not drawn) [TDRL-505], the “cytotoxic effects on peripheral blood lymphocytes” value in data set [1] is “minimal cytotoxic effects”. For the same compound, the IC50 in data set [2] came out at 38 µM. Besides, the “inhibition of RPA DBD-A/B-DNA interaction” value on RPA DBD-A/B is “inhibit RPA DBD-A/B-DNA interaction”. Besides, the cell cycle effect entry in data set [3] is “G1 cell cycle arrest”. Further, in the data set on lung cancer cell line (lung cancer cell line, published data), the “synergy with Pt” value is given as “synergy”. Besides, the synergy with etoposide result in the data set with lung cancer cell line (lung cancer cells, flow cytometry based Annexin-PI staining assay) is given as “highly synergistic”.
